# System: Fibroblast
# Assay: Multiplex assay against human fibroblast
# Format: toxicity, cell-based
# Procedure, shortened: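 With compound added, live cells were imaged on a CQ1 microscope at 37°C and 5% CO2; staining with Hoechst33342, BioTracker Green Microtubule Cytoskeleton Dye, MitoTracker Red and Annexin V Alexa Fluor 680 had been done at seeding. The CellPathfinder machine-learning gating scheme split cells into Hoechst high-intensity objects or normal cells, normal cells into healthy, pyknosed or fragmented nuclei, and pyknosed cells into mitotic or apoptotic. The tubulin, mitochondrial-mass and membrane-permeability phenotypes are per cents of healthy-nucleus cells.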
# [1] = 12 h, 1 µM, compound concentration 1 uM, replicate 1
# [2] = 12 h, 1 µM, compound concentration 1 uM, replicate 2
# [3] = 12 h, 10 µM, compound concentration 10 uM, replicate 1
# [4] = 12 h, 10 µM, compound concentration 10 uM, replicate 2
# [5] = 24 h, 1 µM, compound concentration 1 uM, replicate 1
# [6] = 24 h, 1 µM, compound concentration 1 uM, replicate 2
# [7] = 24 h, 10 µM, compound concentration 10 uM, replicate 1
# [8] = 24 h, 10 µM, compound concentration 10 uM, replicate 2
# [9] = 48 h, 1 µM, compound concentration 1 uM, replicate 1
# [10] = 48 h, 1 µM, compound concentration 1 uM, replicate 2
# [11] = 48 h, 10 µM, compound concentration 10 uM, replicate 1
# [12] = 48 h, 10 µM, compound concentration 10 uM, replicate 2
smiles,measurement,setting,value
CNc1oc(-c2cccc3ccccc23)nc1C#N,Population Apoptotic (%),[1],75%
same,Population Fragmented Nuclei (%),[1],65%
same,Population Healthy Nuclei (%),[1],23%
same,Population Hoechst High Intensity Objects (%),[1],70%
same,Population Membrane Permeable-Phenotype (%),[1],25%
same,Population Mitochondria Different-Phenotype (%),[1],0%
same,Population Mitotic Cells (%),[1],25%
same,Population Normal (%),[1],29%
same,Population Pyknosed Nuclei (%),[1],10%
same,Population Tubulin-Different-Phenotype (%),[1],14%
same,Total Cell Count,[1],381
same,Population Apoptotic (%),[2],0%
same,Population Fragmented Nuclei (%),[2],29%
same,Population Healthy Nuclei (%),[2],67%
same,Population Hoechst High Intensity Objects (%),[2],15%
same,Population Membrane Permeable-Phenotype (%),[2],3%
same,Population Mitochondria Different-Phenotype (%),[2],11%
same,Population Mitotic Cells (%),[2],100%
same,Population Normal (%),[2],84%
same,Population Pyknosed Nuclei (%),[2],2%
same,Population Tubulin-Different-Phenotype (%),[2],7%
same,Total Cell Count,[2],100
same,Population Apoptotic (%),[3],92%
same,Population Fragmented Nuclei (%),[3],41%
same,Population Healthy Nuclei (%),[3],23%
same,Population Hoechst High Intensity Objects (%),[3],64%
same,Population Membrane Permeable-Phenotype (%),[3],0%
same,Population Mitochondria Different-Phenotype (%),[3],0%
same,Population Mitotic Cells (%),[3],7%
same,Population Normal (%),[3],35%
same,Population Pyknosed Nuclei (%),[3],35%
same,Population Tubulin-Different-Phenotype (%),[3],0%
same,Total Cell Count,[3],3193
same,Population Apoptotic (%),[4],80%
same,Population Fragmented Nuclei (%),[4],55%
same,Population Healthy Nuclei (%),[4],16%
same,Population Hoechst High Intensity Objects (%),[4],46%
same,Population Membrane Permeable-Phenotype (%),[4],1%
same,Population Mitochondria Different-Phenotype (%),[4],3%
same,Population Mitotic Cells (%),[4],19%
same,Population Normal (%),[4],53%
same,Population Pyknosed Nuclei (%),[4],28%
same,Population Tubulin-Different-Phenotype (%),[4],24%
same,Total Cell Count,[4],92
same,Population Apoptotic (%),[5],33%
same,Population Fragmented Nuclei (%),[5],66%
same,Population Healthy Nuclei (%),[5],27%
same,Population Hoechst High Intensity Objects (%),[5],70%
same,Population Membrane Permeable-Phenotype (%),[5],6%
same,Population Mitochondria Different-Phenotype (%),[5],0%
same,Population Mitotic Cells (%),[5],66%
same,Population Normal (%),[5],29%
same,Population Pyknosed Nuclei (%),[5],5%
same,Population Tubulin-Different-Phenotype (%),[5],3%
same,Total Cell Count,[5],391
same,Population Apoptotic (%),[6],25%
same,Population Fragmented Nuclei (%),[6],28%
same,Population Healthy Nuclei (%),[6],67%
same,Population Hoechst High Intensity Objects (%),[6],6%
same,Population Membrane Permeable-Phenotype (%),[6],1%
same,Population Mitochondria Different-Phenotype (%),[6],10%
same,Population Mitotic Cells (%),[6],75%
same,Population Normal (%),[6],93%
same,Population Pyknosed Nuclei (%),[6],3%
same,Population Tubulin-Different-Phenotype (%),[6],21%
same,Total Cell Count,[6],113
same,Population Apoptotic (%),[7],93%
same,Population Fragmented Nuclei (%),[7],44%
same,Population Healthy Nuclei (%),[7],24%
same,Population Hoechst High Intensity Objects (%),[7],66%
same,Population Membrane Permeable-Phenotype (%),[7],1%
same,Population Mitochondria Different-Phenotype (%),[7],0%
same,Population Mitotic Cells (%),[7],6%
same,Population Normal (%),[7],33%
same,Population Pyknosed Nuclei (%),[7],31%
same,Population Tubulin-Different-Phenotype (%),[7],0%
same,Total Cell Count,[7],2998
same,Population Apoptotic (%),[8],81%
same,Population Fragmented Nuclei (%),[8],57%
same,Population Healthy Nuclei (%),[8],16%
same,Population Hoechst High Intensity Objects (%),[8],44%
same,Population Membrane Permeable-Phenotype (%),[8],3%
same,Population Mitochondria Different-Phenotype (%),[8],3%
same,Population Mitotic Cells (%),[8],18%
same,Population Normal (%),[8],55%
same,Population Pyknosed Nuclei (%),[8],25%
same,Population Tubulin-Different-Phenotype (%),[8],26%
same,Total Cell Count,[8],116
same,Population Apoptotic (%),[9],40%
same,Population Fragmented Nuclei (%),[9],71%
same,Population Healthy Nuclei (%),[9],23%
same,Population Hoechst High Intensity Objects (%),[9],77%
same,Population Membrane Permeable-Phenotype (%),[9],22%
same,Population Mitochondria Different-Phenotype (%),[9],4%
same,Population Mitotic Cells (%),[9],60%
same,Population Normal (%),[9],22%
same,Population Pyknosed Nuclei (%),[9],5%
same,Total Cell Count,[9],411
same,Population Apoptotic (%),[10],80%
same,Population Fragmented Nuclei (%),[10],75%
same,Population Healthy Nuclei (%),[10],19%
same,Population Hoechst High Intensity Objects (%),[10],78%
same,Population Membrane Permeable-Phenotype (%),[10],31%
same,Population Mitochondria Different-Phenotype (%),[10],0%
same,Population Mitotic Cells (%),[10],20%
same,Population Normal (%),[10],21%
same,Population Pyknosed Nuclei (%),[10],4%
same,Population Tubulin-Different-Phenotype (%),[10],4%
same,Total Cell Count,[10],519
same,Population Apoptotic (%),[11],85%
same,Population Fragmented Nuclei (%),[11],47%
same,Population Healthy Nuclei (%),[11],22%
same,Population Hoechst High Intensity Objects (%),[11],65%
same,Population Membrane Permeable-Phenotype (%),[11],0%
same,Population Mitochondria Different-Phenotype (%),[11],0%
same,Population Mitotic Cells (%),[11],14%
same,Population Normal (%),[11],34%
same,Population Pyknosed Nuclei (%),[11],30%
same,Population Tubulin-Different-Phenotype (%),[11],0%
same,Total Cell Count,[11],2643
same,Population Fragmented Nuclei (%),[12],46%
same,Population Healthy Nuclei (%),[12],23%
same,Population Hoechst High Intensity Objects (%),[12],69%
same,Population Normal (%),[12],30%
same,Population Tubulin-Different-Phenotype (%),[12],1%
same,Total Cell Count,[12],2437
N#Cc1cnc(Nc2cc(NC[C@H]3CNCCO3)c(C(F)(F)F)cn2)cn1 [SRA-737],Population Apoptotic (%),[1],65%
same,Population Fragmented Nuclei (%),[1],23%
same,Population Healthy Nuclei (%),[1],59%
same,Population Hoechst High Intensity Objects (%),[1],13%
same,Population Membrane Permeable-Phenotype (%),[1],9%
same,Population Mitochondria Different-Phenotype (%),[1],1%
same,Population Mitotic Cells (%),[1],34%
same,Population Normal (%),[1],86%
same,Population Tubulin-Different-Phenotype (%),[1],4%
same,Total Cell Count,[1],196
same,Population Apoptotic (%),[2],37%
same,Population Fragmented Nuclei (%),[2],60%
same,Population Healthy Nuclei (%),[2],21%
same,Population Hoechst High Intensity Objects (%),[2],35%
same,Population Membrane Permeable-Phenotype (%),[2],10%
same,Population Mitochondria Different-Phenotype (%),[2],0%
same,Population Mitotic Cells (%),[2],62%
same,Population Normal (%),[2],64%
same,Population Pyknosed Nuclei (%),[2],17%
same,Population Tubulin-Different-Phenotype (%),[2],0%
same,Total Cell Count,[2],71
same,Population Apoptotic (%),[3],69%
same,Population Fragmented Nuclei (%),[3],33%
same,Population Healthy Nuclei (%),[3],53%
same,Population Hoechst High Intensity Objects (%),[3],12%
same,Population Membrane Permeable-Phenotype (%),[3],11%
same,Population Mitochondria Different-Phenotype (%),[3],1%
same,Population Mitotic Cells (%),[3],30%
same,Population Normal (%),[3],87%
same,Population Pyknosed Nuclei (%),[3],13%
same,Population Tubulin-Different-Phenotype (%),[3],8%
same,Total Cell Count,[3],288
same,Population Apoptotic (%),[4],28%
same,Population Fragmented Nuclei (%),[4],58%
same,Population Healthy Nuclei (%),[4],28%
same,Population Hoechst High Intensity Objects (%),[4],34%
same,Population Membrane Permeable-Phenotype (%),[4],7%
same,Population Mitochondria Different-Phenotype (%),[4],35%
same,Population Mitotic Cells (%),[4],71%
same,Population Normal (%),[4],65%
same,Population Pyknosed Nuclei (%),[4],14%
same,Population Tubulin-Different-Phenotype (%),[4],21%
same,Total Cell Count,[4],76
same,Population Apoptotic (%),[5],50%
same,Population Fragmented Nuclei (%),[5],31%
same,Population Healthy Nuclei (%),[5],56%
same,Population Hoechst High Intensity Objects (%),[5],9%
same,Population Membrane Permeable-Phenotype (%),[5],7%
same,Population Mitochondria Different-Phenotype (%),[5],2%
same,Population Mitotic Cells (%),[5],50%
same,Population Normal (%),[5],90%
same,Population Pyknosed Nuclei (%),[5],11%
same,Population Tubulin-Different-Phenotype (%),[5],1%
same,Total Cell Count,[5],205
same,Population Apoptotic (%),[6],42%
same,Population Fragmented Nuclei (%),[6],63%
same,Population Healthy Nuclei (%),[6],22%
same,Population Hoechst High Intensity Objects (%),[6],24%
same,Population Membrane Permeable-Phenotype (%),[6],9%
same,Population Mitochondria Different-Phenotype (%),[6],9%
same,Population Mitotic Cells (%),[6],57%
same,Population Normal (%),[6],75%
same,Population Pyknosed Nuclei (%),[6],14%
same,Population Tubulin-Different-Phenotype (%),[6],18%
same,Total Cell Count,[6],65
same,Population Apoptotic (%),[7],71%
same,Population Fragmented Nuclei (%),[7],41%
same,Population Healthy Nuclei (%),[7],48%
same,Population Hoechst High Intensity Objects (%),[7],18%
same,Population Membrane Permeable-Phenotype (%),[7],9%
same,Population Mitochondria Different-Phenotype (%),[7],2%
same,Population Mitotic Cells (%),[7],28%
same,Population Normal (%),[7],81%
same,Population Pyknosed Nuclei (%),[7],10%
same,Population Tubulin-Different-Phenotype (%),[7],15%
same,Total Cell Count,[7],342
same,Population Apoptotic (%),[8],28%
same,Population Fragmented Nuclei (%),[8],59%
same,Population Healthy Nuclei (%),[8],26%
same,Population Hoechst High Intensity Objects (%),[8],27%
same,Population Membrane Permeable-Phenotype (%),[8],15%
same,Population Mitochondria Different-Phenotype (%),[8],30%
same,Population Mitotic Cells (%),[8],71%
same,Population Normal (%),[8],72%
same,Population Pyknosed Nuclei (%),[8],14%
same,Population Tubulin-Different-Phenotype (%),[8],30%
same,Total Cell Count,[8],68

# From ChEMBL document CHEMBL4689842, “EUbOPEN Chemogenomics Library wave 1” (2021)
